Laboratory results from ChEMBL document CHEMBL1123716, “Synthesis and tumor uptake of 5-halo-1-(2'-fluoro-2'-deoxy-beta-D-ribofuranosyl)[2-14C]uracils” (J Med Chem, 1987).

What was measured:
Details in all cases: in vivo
Mus musculus [1] = assay: Tissue distribution in BDF1 female mice bearing an implanted lewis lung tumor after intravenous injection in kidney at 1 h.; format: ADME, organism-based
How it was run: (§1)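 Female BDF1 mice (18–20 g) with implanted Lewis lung tumor received the 2-14C compound by tail vein, 23–193 kBq in normal saline, reconstituted from a dry film just before use. Animals were killed at set times and tissues taken for 14C counting by combustion and liquid scintillation. Values are percent injected dose per gram wet tissue, mean ± standard deviation, six animals.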

Mus musculus [2] = assay: Tissue distribution in BDF1 female mice bearing an implanted lewis lung tumor after intravenous injection in stomach at 1 h.; format: ADME, organism-based
How it was run: (§2)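 Female BDF₁ mice (18–20 g) carrying transplanted Lewis lung tumor received 23–193 kBq of the [2-¹⁴C]-labeled nucleoside in normal saline via tail vein. The compound was stored as a dry film and reconstituted just before use. Animals were killed at set times, and tissue ¹⁴C was measured by combustion and liquid scintillation. Values are mean ± SD % injected dose per gram of wet tissue, n = 6.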

Mus musculus [3] = assay: Tissue distribution in BDF1 female mice bearing an implanted lewis lung tumor after intravenous injection in lung at 2 h.; format: ADME, organism-based; how it was run: as §2
Mus musculus [4] = assay: Tissue distribution in BDF1 female mice bearing an implanted lewis lung tumor after intravenous injection in heart at 8 h.; format: ADME, organism-based; how it was run: as §1
Mus musculus [5] = assay: Tissue distribution in BDF1 female mice bearing an implanted lewis lung tumor after intravenous injection in bone at 24 h.; format: ADME, organism-based; how it was run: as §1
Mus musculus [6] = assay: Tissue distribution in BDF1 female mice bearing an implanted lewis lung tumor after intravenous injection in spleen at 1 h.; format: ADME, organism-based; how it was run: as §2
Mus musculus [7] = assay: Tissue distribution in BDF1 female mice bearing an implanted lewis lung tumor after intravenous injection in bone at 4 h.; format: ADME, organism-based; how it was run: as §1
Mus musculus [8] = assay: Tissue distribution in BDF1 female mice bearing an implanted lewis lung tumor after intravenous injection in tumor at 2 h.; format: ADME, organism-based
How it was run: (§3)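 Female BDF1 mice (18–20 g) carrying a transplanted Lewis lung tumor were given 23–193 kBq of the [2-14C]-labelled nucleoside in normal saline by tail vein. Animals were killed at set times. Tissue 14C was counted by liquid scintillation, after combustion or directly. Values are percent of injected dose per gram wet tissue, as mean ± standard deviation of six animals.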

Mus musculus [9] = assay: Tissue distribution in BDF1 female mice bearing an implanted lewis lung tumor after intravenous injection in git(Section of intestine) at 2 h.; format: ADME, organism-based; how it was run: as §1
Mus musculus [10] = assay: Tissue distribution in BDF1 female mice bearing an implanted lewis lung tumor after intravenous injection in lung at 0.25 h.; format: ADME, organism-based; how it was run: as §2
Mus musculus [11] = assay: Tissue distribution in BDF1 female mice bearing an implanted lewis lung tumor after intravenous injection in tumor at 24 h.; format: ADME, organism-based; how it was run: as §3
Mus musculus [12] = assay: Tissue distribution in BDF1 female mice bearing an implanted lewis lung tumor after intravenous injection in bone at 1 h.; format: ADME, organism-based; how it was run: as §1
Mus musculus [13] = assay: Tissue distribution in BDF1 female mice bearing an implanted lewis lung tumor after intravenous injection in lung at 24 h.; format: ADME, organism-based; how it was run: as §2
Mus musculus [14] = assay: Tissue distribution in BDF1 female mice bearing an implanted lewis lung tumor after intravenous injection in stomach at 8 h.; format: ADME, organism-based; how it was run: as §3
Mus musculus [15] = assay: Tissue distribution in BDF1 female mice bearing an implanted lewis lung tumor after intravenous injection in stomach at 4 h.; format: ADME, organism-based; how it was run: as §2
Mus musculus [16] = assay: Tissue distribution in BDF1 female mice bearing an implanted lewis lung tumor after intravenous injection in blood at 1 h.; format: ADME, organism-based; how it was run: as §1
Mus musculus [17] = assay: Tissue distribution in BDF1 female mice bearing an implanted lewis lung tumor after intravenous injection in kidney at 0.5 h.; format: ADME, organism-based; how it was run: as §1
Mus musculus [18] = assay: Tissue distribution in BDF1 female mice bearing an implanted lewis lung tumor after intravenous injection in lung at 4 h; format: ADME, organism-based; how it was run: as §2
Mus musculus [19] = assay: Tissue distribution in BDF1 female mice bearing an implanted lewis lung tumor after intravenous injection in liver at 0.25 h.; format: ADME, organism-based; how it was run: as §2
Mus musculus [20] = assay: Tissue distribution in BDF1 female mice bearing an implanted lewis lung tumor after intravenous injection in tumor at 0.5 h.; format: ADME, organism-based; how it was run: as §3
Mus musculus [21] = assay: Tissue distribution in BDF1 female mice bearing an implanted lewis lung tumor after intravenous injection in kidney at 8 h.; format: ADME, organism-based; how it was run: as §2
Mus musculus [22] = assay: Tissue distribution in BDF1 female mice bearing an implanted lewis lung tumor after intravenous injection in git(Section of intestine) at 4 h.; format: ADME, organism-based; how it was run: as §1
Mus musculus [23] = assay: Tissue distribution in BDF1 female mice bearing an implanted lewis lung tumor after intravenous injection in heart at 0.5 h.; format: ADME, organism-based; how it was run: as §1
Mus musculus [24] = assay: Tissue distribution in BDF1 female mice bearing an implanted lewis lung tumor after intravenous injection in lung at 1 h.; format: ADME, organism-based; how it was run: as §2
Mus musculus [25] = assay: Tissue distribution in BDF1 female mice bearing an implanted lewis lung tumor after intravenous injection in kidney at 24 h.; format: ADME, organism-based; how it was run: as §2
Mus musculus [26] = assay: Tissue distribution in BDF1 female mice bearing an implanted lewis lung tumor after intravenous injection in bone at 0.5 h.; format: ADME, organism-based; how it was run: as §1
Mus musculus [27] = assay: Tissue distribution in BDF1 female mice bearing an implanted lewis lung tumor after intravenous injection in heart at 0.25 h.; format: ADME, organism-based; how it was run: as §1
Mus musculus [28] = assay: Tissue distribution in BDF1 female mice bearing an implanted lewis lung tumor after intravenous injection in stomach at 2 h.; format: ADME, organism-based; how it was run: as §2
Mus musculus [29] = assay: Tissue distribution in BDF1 female mice bearing an implanted lewis lung tumor after intravenous injection in lung at 0.5 h.; format: ADME, organism-based; how it was run: as §2
Mus musculus [30] = assay: Tissue distribution in BDF1 female mice bearing an implanted lewis lung tumor after intravenous injection in skin at 4 h.; format: ADME, organism-based, Skin of body; how it was run: as §2
Mus musculus [31] = assay: Tissue distribution in BDF1 female mice bearing an implanted lewis lung tumor after intravenous injection in spleen at 24 h.; format: ADME, organism-based; how it was run: as §2
Mus musculus [32] = assay: Tissue distribution in BDF1 female mice bearing an implanted lewis lung tumor after intravenous injection in git(Section of intestine) at 8 h.; format: ADME, organism-based; how it was run: as §1
Mus musculus [33] = assay: Tissue distribution in BDF1 female mice bearing an implanted lewis lung tumor after intravenous injection in blood at 2 h.; format: ADME, organism-based; how it was run: as §1
Mus musculus [34] = assay: Tissue distribution in BDF1 female mice bearing an implanted lewis lung tumor after intravenous injection in heart at 1 h.; format: ADME, organism-based; how it was run: as §1
Mus musculus [35] = assay: Tissue distribution in BDF1 female mice bearing an implanted lewis lung tumor after intravenous injection in spleen at 8 h.; format: ADME, organism-based; how it was run: as §2
Mus musculus [36] = assay: Tissue distribution in BDF1 female mice bearing an implanted lewis lung tumor after intravenous injection in muscle at 2 h.; format: ADME, organism-based; how it was run: as §2
Mus musculus [37] = assay: Tissue distribution in BDF1 female mice bearing an implanted lewis lung tumor after intravenous injection in stomach at 24 h.; format: ADME, organism-based; how it was run: as §2
Mus musculus [38] = assay: Tissue distribution in BDF1 female mice bearing an implanted lewis lung tumor after intravenous injection in muscle at 1 h.; format: ADME, organism-based; how it was run: as §2
Mus musculus [39] = assay: Tissue distribution in BDF1 female mice bearing an implanted lewis lung tumor after intravenous injection in skin at 8 h.; format: ADME, organism-based, Skin of body; how it was run: as §2
Mus musculus [40] = assay: Tissue distribution in BDF1 female mice bearing an implanted lewis lung tumor after intravenous injection in muscle at 4 h.; format: ADME, organism-based; how it was run: as §2
Mus musculus [41] = assay: Tissue distribution in BDF1 female mice bearing an implanted lewis lung tumor after intravenous injection in muscle at 24 h.; format: ADME, organism-based; how it was run: as §2
Mus musculus [42] = assay: Tissue distribution in BDF1 female mice bearing an implanted lewis lung tumor after intravenous injection in skin at 0.5 h.; format: ADME, organism-based, Skin of body; how it was run: as §2
Mus musculus [43] = assay: Tissue distribution in BDF1 female mice bearing an implanted lewis lung tumor after intravenous injection in skin at 24 h.; format: ADME, organism-based, Skin of body; how it was run: as §2
Mus musculus [44] = assay: Tissue distribution in BDF1 female mice bearing an implanted lewis lung tumor after intravenous injection in git(Section of intestine) at 1 h.; format: ADME, organism-based; how it was run: as §1

O=c1[nH]c(=O)n([C@H]2O[C@@H](CO)[C@H](O)[C@H]2F)cc1F
Tissue distribution (Mus musculus [1]): 8.21
Tissue distribution (Mus musculus [2]): 0.38
Tissue distribution (Mus musculus [3]): 0.07
Tissue distribution (Mus musculus [4]): 0.009
Tissue distribution (Mus musculus [5]): 0.02
Tissue distribution (Mus musculus [6]): 1.44
Tissue distribution (Mus musculus [7]): 0.07
Tissue distribution (Mus musculus [8]): 0.49
Tissue distribution (Mus musculus [9]): 0.11
Tissue distribution (Mus musculus [10]): 3.37
Tissue distribution (Mus musculus [11]): 0.02
Tissue distribution (Mus musculus [12]): 0.35
Tissue distribution (Mus musculus [13]): 0.005
Tissue distribution (Mus musculus [14]): 0.01
Tissue distribution (Mus musculus [15]): 0.02
Tissue distribution (Mus musculus [16]): 0.54
Tissue distribution (Mus musculus [17]): 21.9
Tissue distribution (Mus musculus [18]): 0.02
Tissue distribution (Mus musculus [19]): 3.37
Tissue distribution (Mus musculus [20]): 3.88
Tissue distribution (Mus musculus [21]): 0.02
Tissue distribution (Mus musculus [22]): 0.04
Tissue distribution (Mus musculus [23]): 1.71
Tissue distribution (Mus musculus [24]): 0.51
Tissue distribution (Mus musculus [25]): 0.01
Tissue distribution (Mus musculus [26]): 0.85
Tissue distribution (Mus musculus [27]): 3.8
Tissue distribution (Mus musculus [28]): 0.07
Tissue distribution (Mus musculus [29]): 1.43
Tissue distribution (Mus musculus [30]): 0.11
Tissue distribution (Mus musculus [31]): 0.03
Tissue distribution (Mus musculus [32]): 0.02
Tissue distribution (Mus musculus [33]): 0.06
Tissue distribution (Mus musculus [34]): 0.58
Tissue distribution (Mus musculus [35]): 0.09
Tissue distribution (Mus musculus [36]): 0.06
Tissue distribution (Mus musculus [37]): 0.005
Tissue distribution (Mus musculus [38]): 0.37
Tissue distribution (Mus musculus [39]): 0.01
Tissue distribution (Mus musculus [40]): 0.02
Tissue distribution (Mus musculus [41]): 0.004
Tissue distribution (Mus musculus [42]): 1.18
Tissue distribution (Mus musculus [43]): 0.004
Tissue distribution (Mus musculus [44]): 0.71

O=c1[nH]c(=O)n([C@H]2O[C@@H](CO)[C@H](O)[C@H]2F)cc1Cl
Tissue distribution (Mus musculus [1]): 7.28
Tissue distribution (Mus musculus [2]): 0.27
Tissue distribution (Mus musculus [3]): 0.14
Tissue distribution (Mus musculus [4]): 0.03
Tissue distribution (Mus musculus [5]): 0.01
Tissue distribution (Mus musculus [6]): 0.48
Tissue distribution (Mus musculus [7]): 0.04
Tissue distribution (Mus musculus [8]): 0.34
Tissue distribution (Mus musculus [9]): 0.17
Tissue distribution (Mus musculus [10]): 2.73
Tissue distribution (Mus musculus [11]): 0.03
Tissue distribution (Mus musculus [12]): 0.17
Tissue distribution (Mus musculus [13]): 0.01
Tissue distribution (Mus musculus [14]): 0.05
Tissue distribution (Mus musculus [15]): 0.07
Tissue distribution (Mus musculus [16]): 0.58
Tissue distribution (Mus musculus [17]): 23.2
Tissue distribution (Mus musculus [18]): 0.06
Tissue distribution (Mus musculus [19]): 2.39
Tissue distribution (Mus musculus [20]): 1.82
Tissue distribution (Mus musculus [21]): 0.09
Tissue distribution (Mus musculus [22]): 0.06
Tissue distribution (Mus musculus [23]): 1.56
Tissue distribution (Mus musculus [24]): 0.43
Tissue distribution (Mus musculus [25]): 0.03
Tissue distribution (Mus musculus [26]): 0.41
Tissue distribution (Mus musculus [27]): 3.07
Tissue distribution (Mus musculus [28]): 0.31
Tissue distribution (Mus musculus [29]): 1.41
Tissue distribution (Mus musculus [30]): 0.04
Tissue distribution (Mus musculus [31]): 0.06
Tissue distribution (Mus musculus [32]): 0.04
Tissue distribution (Mus musculus [33]): 0.18
Tissue distribution (Mus musculus [34]): 0.53
Tissue distribution (Mus musculus [35]): 0.15
Tissue distribution (Mus musculus [36]): 0.15
Tissue distribution (Mus musculus [37]): 0.01
Tissue distribution (Mus musculus [38]): 0.27
Tissue distribution (Mus musculus [39]): 0.02
Tissue distribution (Mus musculus [40]): 0.05
Tissue distribution (Mus musculus [41]): 0.01
Tissue distribution (Mus musculus [42]): 1.24
Tissue distribution (Mus musculus [43]): 0.01
Tissue distribution (Mus musculus [44]): 0.38
